Here are results for six compounds from ChEMBL document CHEMBL3272233, “Optical isomers of 2-(2-ethoxyphenoxymethyl)tetrahydro-1,4-oxazine (viloxazine) and related compounds” (1976).

The subject of test [1] is Mus musculus. The test can be described thus: Antidepressant activity in po dosed mouse assessed as antagonism of reserpine-induced hypothermia dosed 17 hrs after reserpine challenge. It counts as functional. The method, boiled down: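 Oral dosing, with doses in mg/kg. The racemate and separated optical isomers were tested by the previously published method. Potency is expressed as the ED10 for antagonism of reserpine-induced hypothermia.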

Test [2] has as its system Mus musculus. Description: Sedative activity in po dosed mouse assessed as reduction in locomotor activity during 60 mins period immediately prior to and after dosing. The following applies: 1 h, read-out: MED. It is filed as functional. The method, boiled down:
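Given orally, with doses in mg/kg. The racemate and individual isomers were run by the earlier reported procedure. The value is the minimum effective dose that reduced locomotor activity.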

For the compound `COc1cccc(OC[C@H]2CNCCO2)c1`, the ED10 in the test with Mus musculus [1] was more than 100 mg/kg. Moreover, the minimal effective dose with Mus musculus [2] is 30 mg/kg.
For `COc1cccc(OCC2CNCCO2)c1` (racemic) the same measures were more than 100 mg/kg and 3 mg/kg.
On the same counts, the results for `CCOc1ccccc1OC[C@@H]1CNCCO1` [(S)-VILOXAZINE] are 0.1 mg/kg and 1 mg/kg.
`CCOc1ccccc1OCC1CNCCO1` (racemic) [VILOXAZINE]: the ED10 with Mus musculus [1] was determined as 0.3 mg/kg. The minimal effective dose in the test with Mus musculus [2] was 3 mg/kg.
For `CCOc1ccccc1OC[C@H]1CNCCO1` [(R)-VILOXAZINE] the same measures were 1 mg/kg and 30 mg/kg.
For `COc1cccc(OC[C@@H]2CNCCO2)c1` the same measures were more than 100 mg/kg and 1 mg/kg.
